Values after ≈ are worked out from the molar mass of the structure shown. Active and inactive are the calls of the source. The calls are words filed in the database; no cut-off is given here.
Key:
[1] = tested on: Coxsackievirus B4; experiment: Antiviral activity against Coxsackie virus B4 in human HeLa cells assessed as inhibition of virus-induced cytopathogenicity; format: functional; details: Enterovirus B
How it was run: (§1)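 Confluent cell monolayers (E6SM, HEL, HeLa or Vero, per line) inoculated with 100 CCID50 virus; 1 h adsorption, residual virus removed, then incubated with compound at 400, 200, 100 … µg/ml. Cytopathicity scored once complete in untreated virus controls; MIC = concentration inhibiting virus-induced cytopathicity.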

[2] = tested on: Mycobacterium tuberculosis; experiment: Antitubercular activity against Mycobacterium tuberculosis H37Rv at 6.25 ug/ml by MABA assay; format: functional
[3] = tested on: Human betaherpesvirus 5; experiment: Antiviral activity against human cytomegalovirus Davis infected HEL cells assessed as reduction in virus plaque formation; format: functional, organism-based; details: Human betaherpesvirus 5, Davis
[4] = Cytotoxicity against human HEL cells assessed as reduction of cell growth; format: cell-based
How it was run: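 HEL cells; CC50 = compound concentration reducing cell growth by 50%.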

[5] = tested on: Human immunodeficiency virus 2; experiment: Antiviral activity against HIV2 ROD in human MT4 cells assessed as protection against virus-induced cytopathogenicity by MTT assay; format: functional, organism-based; design: Activity: concentration or dose not given beside the values; details: for IC50: Human immunodeficiency virus 2, ROD, MT4
How it was run: (§2)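 MT-4 cells at 6 × 10⁵ cells/ml infected with HIV-1 IIIB or HIV-2 ROD at 100–300 CCID50; compounds in serial five-fold dilutions, triplicate mock- and virus-infected wells. MTT viability read at 540 and 690 nm after 5 days, median OD of three wells; EC50 = 50% protection from viral cytopathic effect.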

[6] = tested on: Human alphaherpesvirus 1; experiment: Antiviral activity against HSV1 KOS in human E6SM cells assessed as reduction of virus-induced cytopathogenicity; format: functional; details: Human alphaherpesvirus 1, KOS; how it was run: as §1
[7] = tested on: Vesicular stomatitis virus; experiment: Antiviral activity against in Vesicular stomatitis virus in human HEL cells assessed as reduction of virus-induced cytopathogenicity; format: functional; how it was run: as §1
[8] = Cytotoxicity against human HeLa cells; format: cell-based
How it was run: (§3)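 Uninfected cell cultures exposed to test compounds alongside antiviral assays; minimum cytotoxic concentration (MCC) = concentration causing a microscopically detectable alteration of cell morphology.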

[9] = tested on: Human alphaherpesvirus 2; experiment: Antiviral activity against HSV2 G in human E6SM cells assessed as reduction of virus-induced cytopathogenicity; format: functional; details: Human alphaherpesvirus 2, G; how it was run: as §1
[10] = tested on: Human betaherpesvirus 5; experiment: Antiviral activity against human cytomegalovirus AD169 infected HEL cells assessed as reduction in virus plaque formation; format: functional, organism-based; details: Human betaherpesvirus 5, AD169, HEL
[11] = tested on: Human alphaherpesvirus 2; experiment: Antiviral activity against HSV2 G in human HEL cells assessed as reduction of virus-induced cytopathogenicity; format: functional; details: Human alphaherpesvirus 2, G; how it was run: as §1
[12] = Cytotoxicity against human E6SM cells; format: cell-based; details: E6SM cells; how it was run: as §3
[13] = tested on: Vero; experiment: Cytotoxicity against african green monkey Vero cells; format: cell-based; details: chlorocebus sabaeus; how it was run: as §3
[14] = tested on: Vesicular stomatitis virus; experiment: Antiviral activity against in Vesicular stomatitis virus in human E6SM cells assessed as reduction of virus-induced cytopathogenicity; format: functional; how it was run: as §1
[15] = tested on: Human alphaherpesvirus 1; experiment: Antiviral activity against HSV1 KOS in human HEL cells assessed as reduction of virus-induced cytopathogenicity; format: functional; details: Human alphaherpesvirus 1, KOS; how it was run: as §1
[16] = tested on: Human alphaherpesvirus 1; experiment: Antiviral activity against thymidine kinase deficient and acyclovir resistant HSV1 KOS in human HEL cells assessed as reduction of virus-induced cytopathogenicity; format: functional; details: Human alphaherpesvirus 1, KOS; how it was run: as §1
[17] = tested on: Human immunodeficiency virus 1; experiment: Antiviral activity against HIV1 3B in human MT4 cells assessed as protection against virus-induced cytopathogenicity by MTT assay; format: functional, organism-based; design: Activity: concentration or dose not given beside the values; details: for IC50: Human immunodeficiency virus 1, 3B, MT4; how it was run: as §2
[18] = tested on: Human alphaherpesvirus 3; experiment: Antiviral activity against TK- VZV 07/1 infected HEL cells assessed as reduction in virus plaque formation; format: functional, organism-based; details: Human alphaherpesvirus 3, 07/1, HEL
[19] = tested on: Sindbis virus; experiment: Antiviral activity against Sindbis virus in african green monkey Vero cells assessed as reduction of virus-induced cytopathogenicity; format: functional; how it was run: as §1
[20] = tested on: Human respirovirus 3; experiment: Antiviral activity against Parainfluenza 3 virus in african green monkey Vero cells assessed as reduction of virus-induced cytopathogenicity; format: functional; how it was run: as §1
[21] = tested on: Respiratory syncytial virus; experiment: Antiviral activity against respiratory syncytial virus in human HeLa cells assessed as inhibition of virus-induced cytopathogenicity; format: functional; how it was run: as §1
[22] = tested on: Mammalian orthoreovirus 1; experiment: Antiviral activity against Reo virus 1 in african green monkey Vero cells assessed as reduction of virus-induced cytopathogenicity; format: functional; how it was run: as §1
[23] = tested on: Human alphaherpesvirus 3; experiment: Antiviral activity against TK+ VZV OKA infected HEL cells assessed as reduction in virus plaque formation; format: functional, organism-based; details: Human alphaherpesvirus 3, OKA
[24] = tested on: Punta Toro virus; experiment: Antiviral activity against Punta Toro virus in african green monkey Vero cells assessed as reduction of virus-induced cytopathogenicity; format: functional; how it was run: as §1
[25] = Cytotoxicity against human HEL cells assessed as alteration of cell morphology; format: cell-based; how it was run: as §3
[26] = tested on: Coxsackievirus B4; experiment: Antiviral activity against Coxsackie virus B4 in african green monkey Vero cells assessed as reduction of virus-induced cytopathogenicity; format: functional; details: Enterovirus B; how it was run: as §1
[27] = Cytotoxicity against human MT4 cells by MTT assay; format: cell-based
How it was run: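 Mock-infected MT-4 cells (6 × 10⁵ cells/ml) with serial five-fold compound dilutions in triplicate; MTT reduction read at 540 and 690 nm after 5 days, median OD of three wells; CC50 = concentration reducing OD540 of mock-infected control by 50%.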

[28] = tested on: Vesicular stomatitis virus; experiment: Antiviral activity against vesicular stomatitis virus in human HeLa cells assessed as inhibition of virus-induced cytopathogenicity; format: functional; how it was run: as §1
[29] = tested on: Human alphaherpesvirus 1; experiment: Antiviral activity against thymidine kinase deficient and acyclovir resistant HSV1 KOS in human E6SM cells assessed as reduction of virus-induced cytopathogenicity; format: functional; details: Human alphaherpesvirus 1, KOS; how it was run: as §1

Compound | MIC [1] [mg/L] | EC50 [3] [mg/L] | CC50 [4] [mg/L] | Activity [5] [%] | IC50 [5] [mg/L] | MIC [6] [mg/L] | MIC [7] [mg/L] | MCC [8] [µg/mL] | MIC [9] [mg/L] | EC50 [10] [mg/L] | MIC [11] [mg/L] | MCC [12] [µg/mL] | Activity [13] [µg/mL] | MIC [14] [mg/L] | MIC [15] [mg/L] | MIC [16] [mg/L] | Activity [17] [%] | IC50 [17] [mg/L] | EC50 [18] [mg/L] | MIC [19] [mg/L] | also measured
C=CCn1c(COc2ccc(NC(=S)Nc3ccccc3)cc2)n[nH]c1=S | > 16 | 45 (≈ 113 µM) | 42 (≈ 106 µM) | 22.5 | > 20.3 | > 80 | 80 (≈ 201 µM) | 80 | > 80 | 45 (≈ 113 µM) | > 80 | 400 | 80 | 80 (≈ 201 µM) | > 80 | > 80 | 19 | > 20.2 | 26.8 (≈ 67.4 µM) | > 16 | inhibition at 6.25 µg/mL [2]: 79%; MIC [20]: > 16 mg/L; MIC [21]: > 16 mg/L; MIC [22]: > 16 mg/L; EC50 [23]: 9.9 mg/L (≈ 24.9 µM); MIC [24]: > 16 mg/L; MCC [25]: 400 µg/mL; MIC [26]: 16 mg/L (≈ 40.2 µM); CC50 [27]: 23.2 mg/L (≈ 58.4 µM); MIC [28]: > 16 mg/L; MIC [29]: > 80 mg/L
CCNC(=S)Nc1ccc(OCc2n[nH]c(=S)n2CC)cc1 | > 80 | 55 (≈ 163 µM) | > 50 | 8 | > 91.1 | > 400 | > 400 | 400 | 240 (≈ 711 µM) | 49 (≈ 145 µM) | 240 (≈ 711 µM) | > 400 | 400 | > 400 | > 400 | 240 (≈ 711 µM) | 9.5 | > 88.3 | 58 (≈ 172 µM) | > 80 | Activity [2]: inactive; MIC [20]: > 80 mg/L; MIC [21]: > 80 mg/L; MIC [22]: > 80 mg/L; EC50 [23]: 64 mg/L (≈ 190 µM); MIC [24]: > 80 mg/L; MCC [25]: > 400 µg/mL; MIC [26]: 48 mg/L (≈ 142 µM); CC50 [27]: 94.2 mg/L (≈ 279 µM); MIC [28]: > 80 mg/L; MIC [29]: 240 mg/L (≈ 711 µM)
CNC(=S)Nc1ccc(OCc2n[nH]c(=S)n2C)cc1 | > 400 | > 100 | > 50 | 1 | > 125 | > 400 | > 400 | > 400 | 240 (≈ 776 µM) | > 100 | 240 (≈ 776 µM) | > 400 | 400 | > 400 | > 400 | > 400 | 1 | > 112 | > 100 | > 80 | Activity [2]: inactive; MIC [20]: > 80 mg/L; MIC [21]: > 400 mg/L; MIC [22]: > 80 mg/L; EC50 [23]: > 100 mg/L; MIC [24]: > 80 mg/L; MCC [25]: > 400 µg/mL; MIC [26]: > 80 mg/L; CC50 [27]: ≥ 112 mg/L; MIC [28]: > 400 mg/L; MIC [29]: > 400 mg/L
C=CCNC(=S)Nc1ccc(OCc2n[nH]c(=S)n2CC)cc1 | > 80 | 45 (≈ 129 µM) | > 50 | 2 | > 71.4 | > 400 | > 400 | 400 | 240 (≈ 687 µM) | 45 (≈ 129 µM) | 240 (≈ 687 µM) | > 400 | 400 | > 400 | > 400 | 240 (≈ 687 µM) | 3 | > 72.3 | 42 (≈ 120 µM) | 48 (≈ 137 µM) | inhibition at 6.25 µg/mL [2]: 75%; MIC [20]: > 80 mg/L; MIC [21]: > 80 mg/L; MIC [22]: > 80 mg/L; EC50 [23]: 41 mg/L (≈ 117 µM); MIC [24]: > 80 mg/L; MCC [25]: > 400 µg/mL; MIC [26]: 48 mg/L (≈ 137 µM); CC50 [27]: 75.9 mg/L (≈ 217 µM); MIC [28]: > 80 mg/L; MIC [29]: 240 mg/L (≈ 687 µM)

Source: ChEMBL document CHEMBL1149790, “Synthesis of some novel thiourea derivatives obtained from 5-[(4-aminophenoxy)methyl]-4-alkyl/aryl-2,4-dihydro-3H-1,2,4-triazole-3-thiones and evaluation as antiviral/anti-HIV and anti-tuberculosis agents” (Eur J Med Chem, 2008)
